From ChEMBL document CHEMBL4251707, “Stereochemical Structure Activity Relationship Studies (S-SAR) of Tetrahydrolipstatin” (ACS Med Chem Lett, 2018)

Assays:
Type in all cases: cell-based
MDA-MB-231 [1] = assay: Cytotoxicity against human MDA-MB-231 cells assessed as reduction in cell viability after 72 hrs by MTT assay; details: MDA-MB-231, 72 h
How it was run: (§1)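 Cells plated at 5 × 10^3 cell/well and grown 12 to 16 h, then exposed to compound for 72 h over 0.1 nM to 100 μM, with untreated wells as controls. Viability was read by MTT as absorbance at 570 nm.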

MCF7 = assay: Cytotoxicity against human MCF7 cells assessed as reduction in cell viability after 72 hrs by MTT assay; details: MCF7, 72 h; how it was run: as §1
NCI-H460 = assay: Cytotoxicity against human H460 cells assessed as reduction in cell viability after 72 hrs by MTT assay; details: NCI-H460, 72 h; how it was run: as §1
MDA-MB-231 [2] = assay: Cytotoxicity against human MDA-MB-231 cells assessed as reduction in cell viability

Compound | IC50 (MDA-MB-231 [1]) [µM] | IC50 (MCF7) [µM] | IC50 (NCI-H460) [µM] | IC50 (MDA-MB-231 [2]) [µM]
CCCCCCCCCCC[C@@H](C[C@H]1OC(=O)[C@@H]1CCCCCC)OC(=O)[C@@H](CC(C)C)NC=O | > 100 | > 100 | > 100 | 
CCCCCCCCCCC[C@H](C[C@H]1OC(=O)[C@@H]1CCCCCC)OC(=O)[C@H](CC(C)C)NC=O | > 100 | > 100 | > 100 | 
CCCCCCCCCCC[C@H](C[C@@H]1OC(=O)[C@H]1CCCCCC)OC(=O)[C@H](CC(C)C)NC=O | > 100 | > 100 | > 100 | 
CCCCCCCCCCC[C@@H](C[C@H]1OC(=O)[C@@H]1CCCCCC)OC(=O)[C@H](CC(C)C)NC=O | > 100 | > 100 | > 100 | 
CCCCCCCCCCC[C@H](C[C@H]1OC(=O)[C@@H]1CCCCCC)OC(=O)[C@@H](CC(C)C)NC=O | > 100 | > 100 | > 100 | 
CCCCCCCCCCC[C@@H](C[C@@H]1OC(=O)[C@H]1CCCCCC)OC(=O)[C@@H](CC(C)C)NC=O | > 100 | > 100 | > 100 | 
CCCCCCCCCCC[C@H](C[C@@H]1OC(=O)[C@H]1CCCCCC)OC(=O)[C@@H](CC(C)C)NC=O | > 100 | > 100 | > 100 | 
CC[C@@]1(O)C(=O)OCc2c1cc1n(c2=O)Cc2cc3ccccc3nc2-1 [CAMPTOTHECIN] | 0.54 | 0.16 | 0.11 | 
CCCCCCCCCCC[C@@H](C[C@@H]1OC(=O)[C@H]1CCCCCC)OC(=O)[C@H](CC(C)C)NC=O [ORLISTAT] | > 100 | > 100 | > 100 | 13
